This is a sample that favours compounds with a hit; in the whole collection about 3.7% have one here.
PKD1 kinase inh – inhibitors of human PKD1 kinase; inhibition, % (concentration not given with the values); 200,000 tested, 0.056% active; Q15139; AID 797; PKD1 kinase fluorescence polarization assay; in the data active = inhibition above about 50%
Cl transport mod – modulates chloride dependent transport by human KCC2 | Q9H2X9 | KCC2 cells, thallium flux FluoZin-2 fluorescence | B-score of Tl+ flux slope (higher = more flux/activation; lower = inhibition) at 10 µM | 190,000 tested, 2.2% active;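 active = thallium flux slope and its plate-corrected score both differing from the plate sample mean at a set confidence after two filtering rounds, in either direction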;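 note: slope of fluorescence scaled to starting intensity during 10 to 20 s after thallium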
ROMK mod – modulates human ROMK potassium channel activity; Tet-inducible ROMK, thallium flux fluorescence; actives lie on both sides; B-score at 10 µM; 130,000 tested, 2% active; P48048;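 active = signal ratio slope over the read window, or its plate-corrected B-score, at least 3 SD from the plate mean, either direction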;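 note: B-score of the F/F0 ratio slope over 7 to 12 s after thallium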
Target sequence (P48048 whole entry, looked up): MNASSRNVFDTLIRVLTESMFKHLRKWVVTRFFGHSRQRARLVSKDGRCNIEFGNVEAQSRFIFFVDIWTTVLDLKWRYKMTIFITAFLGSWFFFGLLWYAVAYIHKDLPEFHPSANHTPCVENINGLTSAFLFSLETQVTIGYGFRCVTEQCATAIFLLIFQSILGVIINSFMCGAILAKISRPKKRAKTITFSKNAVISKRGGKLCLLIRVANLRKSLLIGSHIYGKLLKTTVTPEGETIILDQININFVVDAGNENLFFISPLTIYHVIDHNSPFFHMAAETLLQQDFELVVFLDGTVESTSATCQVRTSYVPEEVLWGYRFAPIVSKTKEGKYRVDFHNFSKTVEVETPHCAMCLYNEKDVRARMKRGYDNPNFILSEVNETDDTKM
Arbovirus inh – arbovirus infection inhibition. inhibition, % at 10 µM. 200,000 tested, 0.37% active. arbovirus infection cell-based antiviral screen; in the data active = inhibition above about 30%
Mdm2 ligase inh – blocks human Mdm2 ubiquitin ligase activity | cell-based MDM2 ubiquitination luciferase reporter, 2 h; 0 = plate control, 100 = twice control, blank-subtracted | signal enhancement, % at 5 µM | 210,000 tested, 0.11% active | AID 1230;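 active = signal enhancement of 30% or more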;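 note: luminescence tracks abundance of the self-degrading MDM2-luciferase fusion protein; higher signal means inhibition of MDM2 E3 ligase activity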
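Assay system: stable mammalian line carrying autodegrading MDM2–luciferase fusion reporter; Input: 2000 cells in each well; Compound dosing: single-point 5 µM; Schedule: 2 h compound exposure at 37 °C; Signal: SteadyLite luciferase luminescence after 15 min room-temperature reagent incubation; Evaluation: % luminescence enhancement versus blank-corrected plate control mean; Benchmarks: plate controls and plate blanks.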
Calpain2 inh – calpain II (pig) inhibition. inhibition, % at 16 µM. purified calpain II, fluorogenic peptide substrate, 30 min. AID 1236. 220,000 tested, 0.37% active;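 active = inhibition above about 50%, limit read from the data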
KCC2 secondary – confirmation of human KCC2 transport modulators; shares compounds with Cl transport mod; normalised thallium flux (F/F0 slope) at 10 µM; HEK293-KCC2, thallium flux, FluoZin2 fluorescence; hits give high values; 3,700 tested, 15% active;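 active = thallium flux slope above the same plate's solvent-only control mean plus 3 SD; inconclusive = the two replicate wells disagree; inactive = no significant difference from solvent-only control wells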
KCC2 bumet counter – thallium flux despite bumetanide block in KCC2 cells, secondary assay 3; shares compounds with Cl transport mod; HEK293-KCC2 + bumetanide/ouabain, thallium flux FluoZin2; hits give high values; normalized thallium flux at 10 µM; 3,700 tested, 49% active; AID 1714;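 active = thallium entry rate above the same plate's blocked-transporter control wells by more than 3 SD; inconclusive = the two repeat wells disagree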;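 note: raw slope of fluorescence over initial fluorescence between 10 and 20 s after thallium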
KCC2 sec2 – KCC2 (human) modulation, second secondary assay; AID 1715; normalized thallium flux at 10 µM; shares compounds with Cl transport mod; 3,700 tested, 23% active; HEK293-KCC2, thallium flux FluoZin2 fluorescence; actives lie on both sides; F/F0 rise rate, 10–20 s post-thallium;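 active = thallium flux slope more than 3 SD above or below the plate's solvent-only control mean, mostly below; inconclusive = the two repeat wells disagreed; inactive = no significant shift from solvent-only controls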;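 note: raw slope with 0.1% DMSO as baseline and bumetanide as block control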
HEK293 Tl flux – counter-screen for KCC2 modulators: effect in parental HEK293 cells. shares compounds with Cl transport mod. thallium flux FluoZin2, ouabain; baseline-ratio fluorescence slope, 10–20 s after thallium. thallium flux rate (normalised fluorescence) at 10 µM. 3,700 tested, 46% active. AID 1716;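 active = thallium flux rate significantly above the same plate's solvent-only control wells, beyond their mean plus 3 SD; inconclusive = the two replicate wells gave conflicting results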
KCC2 retest ouab – KCC2 (human) modulation, ouabain retest; shares compounds with Cl transport mod; raw Tl+ flux slope (below DMSO = inhibition, above = activation) at 10 µM; HEK293-KCC2, thallium flux FluoZin2 fluorescence; bidirectional: low = inhibitor, high = activator; 3,700 tested, 48% active;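 active = thallium flux slope beyond 3 SD from same-plate DMSO control mean in most replicates, usually higher, sometimes lower; inconclusive = repeat tests gave conflicting results; inactive = no significant difference from controls in most replicates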;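 note: slope of initial-normalized fluorescence between seconds 10 and 20 after thallium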
HEK293 Tl flux2 – acts in parental HEK cells, second KCC2 counter-screen | shares compounds with Cl transport mod | HEK293 parental, thallium flux FluoZin-2 fluorescence slope | thallium flux slope at 10 µM | 3,700 tested, 33% active | AID 1718;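 active = thallium flux slope above the same plate's solvent-control mean plus 3 SD in both duplicate wells; inconclusive = duplicate wells that disagreed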;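 note: run without ouabain in cells lacking the KCC2 cotransporter; slope of fluorescence scaled to its starting value between 10 and 20 s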
* marks the source's active call; other numbers are inactive results; ? = inconclusive; . = not tested or not shown.

SMILES	PKD1 kinase inh	Cl transport mod	ROMK mod	Arbovirus inh	Mdm2 ligase inh	Calpain2 inh	KCC2 secondary	KCC2 bumet counter	KCC2 sec2	HEK293 Tl flux	KCC2 retest ouab	HEK293 Tl flux2
O=C(O)c1ccc2c(c1)C(=O)N(c1cccc(S(=O)(=O)Nc3cccc(C(F)(F)F)c3)c1)C2=O	-2.6	0.713	-0.349	13.5	-14.1	-12.0	.	.	.	.	.	.
CCOC(=O)c1cccc(NC(=O)Cn2c(CC(=O)NC)nc3ccccc32)c1	-5.2	-0.077	0.352	16.3	-7.2	-40.6	.	.	.	.	.	.
Cc1noc(C)c1S(=O)(=O)N(CC(=O)N1CCCCCC1)c1ccc(C(C)C)cc1	-10.4	-0.144	.	-1.6	-3.6	-6.4	.	.	.	.	.	.
O=C(N1CCN(c2ccc(F)cc2)CC1)C1(c2cccs2)CCOCC1	4.8	0.421	.	8.2	-10.7	3.4	.	.	.	.	.	.
Cc1ccccc1NC(=S)N=Nc1c(O)n(C)c2ccc(S(=O)(=O)N3CCOCC3)cc12	-10.1	14.8*	0.0217	0.0	0.9	-6.7	0.0107	0.0695*	0.0353	0.0231*	?	?
COc1ccc(C(=O)/C=C\c2ccc(NC(=O)c3cccs3)cc2)cc1	13.4	0.155	0.933	-2.4	-0.1	-55.4	.	.	.	.	.	.
O=C1NC(=S)N(C(=O)c2ccc(F)cc2)/C1=C/c1ccccc1	-3.8	26.4*	-1.91	21.6	1.1	1.2	0.0215*	0.0819*	?	0.0779*	0.0563*	0.0318*
Cc1nc2c(Br)c(C)nn2c2c1CCC2	1.6	1.01	-0.36	16.6	3.6	-25.2	.	.	.	.	.	.
O=[N+]([O-])c1ccc(-c2nc(=S)c3c(o2)CCCC3)cc1	7.1	34.1*	0.834	-0.4	1.4	2.3	0.0183*	0.0266*	0.0382	0.0333*	0.0423*	0.0155*
O=C(N/N=C/c1cn(-c2cccs2)nc1-c1ccccc1)c1ccccc1O	1.1	5.44*	-0.0884	-2.2	-5.0	-33.2	0.00963	0.019*	0.0325	0.0106*	0.0226	?
CC(C)(C)c1cnnn1-c1ccc(C=O)cc1	-5.4	0.0129	-0.74	-5.1	-5.1	0.4	.	.	.	.	.	.
COc1cccc(CC(NC(C)=O)C(=O)NC2CCN(S(=O)(=O)c3ccc(F)cc3)CC2)c1OC (stereo unspecified)	-6.6	-0.322	-0.0609	2.2	10.2	-27.3	.	.	.	.	.	.
C=CCN1C(=O)N(c2ccc(F)cc2)C(=O)C1CC(=O)Nc1ccc(Cl)cc1 (stereo unspecified)	.	0.617	.	.	-9.4	-18.5	.	.	.	.	.	.
CN(CCCn1c(=S)[nH]c2ncccc2c1=O)Cc1ccccc1	8.4	14.8*	.	2.0	-3.6	-7.3	?	0.057*	0.0362	0.0222*	0.0566*	0.0138*
O=C(Cc1csc(Nc2nc(=S)[nH]c3ccccc23)n1)NCCCN1CCN(c2ccccc2F)CC1	0.1	20.3*	-1.19	-6.6	-8.8	-179.2	0.0144*	0.051*	0.041*	0.0388*	0.0619*	0.016*
CCCCOc1cccc(C(=O)NC(=S)Nc2cccnc2)c1	-8.3	6.04*	0.146	2.6	-5.8	21.4	0.0129*	0.0867*	0.0358	0.0287*	0.052*	0.0131*
COc1cc(NS(=O)(=O)c2ccc(NC(=S)NC(=O)c3sc4cc(F)ccc4c3Cl)cc2)nc(OC)n1	3.8	-2.14	.	10.2	-12.1	19.7	.	.	.	.	.	.
NC(=O)COC(=O)CNC(=O)c1sc2ccccc2c1Cl	-3.1	-2.92	0.373	3.6	-4.7	-21.2	.	.	.	.	.	.
CC(Cc1ccccc1)NC(=S)CN1CCCC1=S (stereo unspecified)	.	-1.65	.	.	-21.8	-10.9	.	.	.	.	.	.
c1ccc(-n2cnc3cc(NCc4ccccn4)ccc32)cc1	-2.2	-0.0111	.	-11.8	-25.2	10.5	.	.	.	.	.	.
Cc1ccc(-c2ccc(SCC(=O)Nc3cc(C)on3)nn2)cc1	-1.0	-2.91	-0.0095	12.7	-1.1	-1.5	.	.	.	.	.	.
O=C(NC(=S)N1CCN(c2nc(-c3ccccc3)cs2)CC1)c1cccnc1	-0.4	33.6*	1.14	3.2	-6.9	-18.1	0.0277*	0.111*	?	0.0415*	0.0704*	0.0151*
O=C(NCc1ccccc1)c1sc(=S)n2c1[nH]c(=O)c1ccccc12	-8.7	20*	.	1.8	-49.6	6.9	0.0053	0.0649*	?	0.0561*	0.0537*	0.0452*
CCCc1cc(=O)[nH]c(SCC(=O)c2ccc3c(c2)NC(=O)CO3)n1	.	11.3*	.	.	-13.2	-6.7	0.0163	0.00413	0.029	0.00741	0.0166	0.00951
CCCSc1nc(=S)n(Cc2ccccc2)c(C)c1C(C)=O	5.7	-0.0201	0.118	3.2	13.7	-14.5	.	.	.	.	.	.
SMILES	PKD1 kinase inh	Cl transport mod	ROMK mod	Arbovirus inh	Mdm2 ligase inh	Calpain2 inh	KCC2 secondary	KCC2 bumet counter	KCC2 sec2	HEK293 Tl flux	KCC2 retest ouab	HEK293 Tl flux2
O=C(CSc1ccccn1)Nc1cccc(NC(=O)CSc2ccccn2)n1	-7.0	.	1.25	-0.9	-9.0	-7.1	?	?	0.0319	0.00698	0.0205	0.0101
CCc1nnc(NC(=O)c2ccc(S(=O)(=O)N(CC(C)C)CC(C)C)cc2)o1	-7.1	5.08*	.	-4.5	-3.3	23.9	0.0121*	0.0191*	0.0302	0.01*	0.0217*	0.00988
S=c1[nH]nc(C2CCCCC2)n1/N=C/c1ccncc1	-5.1	1.09	.	11.8	-18.9	-6.6	.	.	.	.	.	.
Cn1c(=O)cc(SCC(=O)N2CCCC2)c2ccc(Cl)cc21	-13.3	.	0.421	-6.5	4.3	-13.0	.	.	.	.	.	.
CCOC(=O)c1ccc[n+](C(C)C(=O)c2ccc(-c3ccccc3)cc2)c1 (stereo unspecified)	-8.0	-0.827	-0.543	-1.2	10.7	-1.4	.	.	.	.	.	.
COc1ccccc1C(=O)NNC(=O)C(=O)NC(C)(C)C	8.4	33.8*	.	7.1	-7.2	-27.8	0.00573	0.0422*	0.0444*	0.0299*	0.0425*	0.0285*
O=C(O)c1cc(-c2ccc3c(c2)OCCO3)n[nH]1	-4.0	-0.00812	-0.29	0.4	5.1	-19.2	.	.	.	.	.	.
O=C(Cn1c(-c2ccccc2)noc1=O)N1CCC(Cc2ccccc2)CC1	-2.0	-5.16*	0.00509	-1.4	-14.8	20.6	0.00978	0.00679	0.028*	0.00374	0.0152*	0.0118
CCOC(=O)/C(C#N)=C/Nc1ccsc1C(C)=O	.	0.945	.	.	-13.8	27.6	.	.	.	.	.	.
CCn1c(=O)c2ccccc2n2c(SCC(=O)N3CCc4ccccc4C3)nnc12	-4.6	.	.	5.5	-6.4	21.3	.	.	.	.	.	.

Assay outcomes from PubChem BioAssay.
